Assay results taken from ChEMBL document CHEMBL1212914, “A novel water-soluble gossypol derivative increases chemotherapeutic sensitivity and promotes growth inhibition in colon cancer” (J Med Chem, 2010).
Values joined by “and” are separate entries in the source; they are usually repeats but may differ in a detail not shown here. Equal entries are not always repeated. Active and inactive are the calls of the source. The calls are words filed in the database; no cut-off is given here.

Legend:
A549 = experiment: Cytotoxicity against human A549 cells after 72 hrs by MTT assay; assay type: functional, cell-based; conditions: A549, 72 h
Summary of the method: (§1)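 Compounds dissolved in DMSO; cells seeded at 5 × 10^3 per well and treated after adherence with a range of concentrations for 72 h, with DMSO as negative control. MTT was added for 4 h at 37 °C in the dark, formazan dissolved in DMSO, and absorbance read. IC50 (μM) was calculated as the mean of three independent experiments.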

MDA-MB-435 = experiment: Cytotoxicity against human MDA-MB-435 cells after 72 hrs by MTT assay; assay type: functional, cell-based; summary of the method: as §1
MCF7 = experiment: Cytotoxicity against human MCF7 cells after 72 hrs by MTT assay; assay type: functional, cell-based; summary of the method: as §1
SW-620 = experiment: Cytotoxicity against human SW620 cells after 72 hrs by MTT assay; assay type: functional, cell-based; summary of the method: as §1
HCT-116 = experiment: Cytotoxicity against human HCT116 cells after 72 hrs by MTT assay; assay type: functional, cell-based; summary of the method: as §1
B16-F10 = experiment: Cytotoxicity against mouse B16F10 cells after 72 hrs by MTT assay; assay type: functional, cell-based; summary of the method: as §1
PC-3 = experiment: Cytotoxicity against human PC3 cells after 72 hrs by MTT assay; assay type: functional, cell-based; summary of the method: as §1
4T1 = experiment: Cytotoxicity against mouse 4T1 cells after 72 hrs by MTT assay; assay type: functional, cell-based; summary of the method: as §1
CT26 [1] = experiment: Cytotoxicity against mouse CT26 cells after 72 hrs by MTT assay; assay type: functional, cell-based; summary of the method: as §1
CT26 [2] = experiment: Induction of apoptosis in mouse CT26 cells assessed as reduction of Bcl-xL protein level at 5 to 10 uM after 24 hrs by immunoblotting; assay type: functional, cell-based
Summary of the method: (§2)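 CT26 cells were exposed to 5 or 10 μM for the indicated times, with DMSO as control. Lysates were run on 10% SDS-PAGE and transferred to nitrocellulose. Blots were probed overnight at 4 °C for Bcl-2 and Bcl-xL, with β-actin as loading control, and detected by HRP chemiluminescence. Experiments were repeated three times.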

CT26 [3] = experiment: Induction of apoptosis in mouse CT26 cells assessed as reduction of Bcl-2 mRNA level at 10 uM after 24 hrs by RT-PCR analysis; assay type: functional, cell-based
CT26 [4] = experiment: Induction of apoptosis in mouse CT26 cells assessed as reduction of Bcl-xL mRNA level at 10 uM after 24 hrs by RT-PCR analysis; assay type: functional, cell-based
CT26 [5] = experiment: Induction of apoptosis in mouse CT26 cells assessed as inhibition of Bcl-2-Bax interaction at 20 uM after 24 hrs by immunoprecipitation analysis; assay type: functional, cell-based
Summary of the method: (§3)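 CT26 cells were treated for 24 h, with DMSO as control, then lysed in Triton X-100 buffer for 30 min at 4 °C. Lysates were immunoprecipitated overnight at 4 °C with anti-Bcl-2 or anti-Bcl-xL antibody plus protein A-agarose. Eluates were western-blotted for Bax (Bcl-2 pulldown) or Bim (Bcl-xL pulldown).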

CT26 [6] = experiment: Induction of apoptosis in mouse CT26 cells assessed as inhibition of Bcl-xL-Bim interaction at 20 uM after 24 hrs by immunoprecipitation analysis; assay type: functional, cell-based; summary of the method: as §3
CT26 [7] = experiment: Antitumor activity against mouse CT26 cells xenografted in BALB/c mouse assessed as decrease of tumor volume at 10 umol/kg, po for 12 consecutive days; assay type: functional, organism-based
Summary of the method: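 Male BALB/c mice (6-8 weeks) received 5 × 10^5 CT26 cells subcutaneously in the right flank. At 60 mm3, tumor-bearing mice were randomized (n = 4 per group) and dosed by gavage at 10 μmol/kg daily for 12 days in 10% ethanol, with vehicle as control. Tumors were measured every 2 days by caliper; volume = length × width × width × π/6.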

Mus musculus [8] = experiment: Toxicity in BALB/c mouse assessed as weight loss at 120 umol/kg, po administered daily once for 12 days; assay type: organism-based; conditions: in vivo, 288 h
Summary of the method: (§4)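 Male BALB/c mice aged 6-8 weeks, n = 6 per group, received 120 μmol/kg by gavage once daily for 12 days in 10% ethanol, with 10% ethanol alone as the control. Survival was followed over time, and mice were weighed at day 12 and then sacrificed. Small intestine was paraffin-embedded, cut into 5 μm sections, H&E-stained and examined by light microscopy. Student's t test was used.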

Mus musculus [9] = experiment: Toxicity in BALB/c mouse assessed as induction of small intestine damage at 120 umol/kg, po administered daily once for 12 days; assay type: organism-based; conditions: in vivo, 288 h; summary of the method: as §4
[10] = Solubility of the compound in 100 gram of water; assay type: physicochemical; conditions: buffer
Summary of the method: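 Water solubility was measured at 37 °C as the mass of compound dissolving in 100 g of H2O.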

[11] = Chemical stability of the compound in phosphate buffered saline at pH 7.2 to 7.4 after 30 mins; assay type: physicochemical; conditions: buffer, pH 7.2, 0.5 h
Summary of the method: (§5)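 The compound was incubated for 30 min in PBS (pH 7.2-7.4) or in human or mouse serum, and the amount remaining was analyzed by HPLC.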

Serum [12] = experiment: Metabolic stability of the compound in human serum after 30 mins; assay type: ADME, cell-free; conditions: 0.5 h; summary of the method: as §5
Serum [13] = experiment: Metabolic stability of the compound in mouse serum after 30 mins; assay type: ADME, cell-free; conditions: 0.5 h; summary of the method: as §5
CT26 [14] = experiment: Cytotoxicity against mouse CT26 cells assessed as cell viability at 20 uM after 24 hrs by […]; assay type: functional; conditions: CT26, 24 h, read-out: Activity
Summary of the method: (§6)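 CT26 cells were seeded at 2 × 10^3 per well and, after adherence, exposed to 2, 5, 10 or 20 μM for up to 120 h. Viability was read with a Cell Titer 96 Aqueous One Solution proliferation kit rather than MTT.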

CT26 [15] = experiment: Cytotoxicity against mouse CT26 cells assessed as cell viability at 20 uM after 48 hrs […]; assay type: functional; conditions: CT26, 48 h, read-out: Activity; summary of the method: as §6
CT26 [16] = experiment: Cytotoxicity against mouse CT26 cells assessed as complete cell death at 20 uM after 72 hrs by […]; assay type: functional, cell-based; summary of the method: as §6
CT26 [17] = experiment: Cytotoxicity against mouse CT26 cells at 5 to 10 uM after 24 hrs by […]; assay type: functional, cell-based; summary of the method: as §6
CT26 [18] = experiment: Cytotoxicity against mouse CT26 cells assessed as cell viability at 2 uM after 120 hrs by […]; assay type: functional; conditions: CT26, 120 h, read-out: Activity; summary of the method: as §6
CT26 [19] = experiment: Cytotoxicity against mouse CT26 cells at 2 to 20 uM by […]; assay type: functional, cell-based; conditions: TDE = time-dependent effect; summary of the method: as §6
CT26 [20] = experiment: Induction of apoptosis in mouse CT26 cells at 5 to 10 uM by TUNEL assay; assay type: functional, cell-based; conditions: TDE = time-dependent effect
Summary of the method: (§7)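 After treatment at various concentrations and times, CT26 cells were PBS-washed and fixed in 4% paraformaldehyde for 1 h at room temperature. They were permeabilized for 2 min on ice, then incubated with TUNEL reaction mixture for 1 h at 37 °C in the dark and counterstained with DAPI. TUNEL-positive cells were counted by fluorescence microscopy in five random fields and averaged; DMSO served as control.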

CT26 [21] = experiment: Induction of apoptosis in mouse CT26 cells after 24 to 72 hrs by TUNEL assay; assay type: functional, cell-based; summary of the method: as §7
CT26 [22] = experiment: Induction of apoptosis in mouse CT26 cells assessed as reduction of Bcl-2 protein level at 5 to 10 uM after 24 hrs by immunoblotting; assay type: functional, cell-based; summary of the method: as §2
Mus musculus [23] = experiment: Toxicity in BALB/c mouse assessed as mortality at 120 umol/kg, po administered daily once for 12 days measured on day 8; assay type: organism-based; conditions: in vivo, 288 h; summary of the method: as §4
Mus musculus [24] = experiment: Toxicity in BALB/c mouse assessed as mortality at 120 umol/kg, po administered daily once for 12 days; assay type: organism-based; conditions: in vivo, 288 h; summary of the method: as §4
MCF-7 (Homo sapiens) = experiment: Cytotoxicity against human MCF-7 cells after 72 hrs by MTT assay; conditions: MCF-7, 72 h

Structure (SMILES)	IC50 (A549) [µM]	IC50 (MDA-MB-435; Homo sapiens, MDA-MB-435, 72 h) [µM]	IC50 (MCF7; Homo sapiens, MCF7, 72 h) [µM]	IC50 (SW-620; Homo sapiens, SW-620, 72 h) [µM]	IC50 (HCT-116; Homo sapiens, HCT-116, 72 h) [µM]	IC50 (B16-F10; Mus musculus, B16-F10, 72 h) [µM]	IC50 (PC-3; Homo sapiens, PC-3, 72 h) [µM]	IC50 (4T1; Mus musculus, 4T1, 72 h) [µM]	IC50 (CT26 [1]; Mus musculus, CT26, 72 h) [µM]	Activity (Mus musculus [9])	solubility [10] [g]	other results
CC/C(C)=C(\NCc1c(O)c(O)c(C(C)C)c2cc(C)c(-c3c(C)cc4c(C(C)C)c(O)c(O)c(CN/C(C(=O)O)=C(/C)CC)c4c3O)c(O)c12)C(=O)O	13.2	> 40	25.8	11.8	23.4	20.1	> 40	> 40	11.9	–	–	–
CC1=C(C2=C(C)C(=O)c3c(c(/C=N/[C@@H]4C(=O)N5[C@@H]4SC(C)(C)[C@@H]5C(=O)[O-])c(O)c(O)c3C(C)C)C2=O)C(=O)c2c(/C=N/[C@@H]3C(=O)N4[C@@H]3SC(C)(C)[C@@H]4C(=O)[O-])c(O)c(O)c(C(C)C)c2C1=O.[Na+].[Na+]	8.77	> 40	29.1	6.56	17.4	11.1	29.5	28.2	6.59	Non-toxic	9.25	Activity (CT26 [2]): Active; Activity (CT26 [3]): inactive; Activity (CT26 [4]): inactive; Activity (CT26 [5]): Active; Activity (CT26 [6]): Active; Activity (CT26 [7]): Active; Activity (Mus musculus [8]): Non-toxic; Stability [11]: Stable; Stability (Serum [12]): Stable; Stability (Serum [13]): Stable; viability at 20 µM (CT26 [14]): 80%; viability at 20 µM (CT26 [15]): 60%; Activity (CT26 [16]): Active; Activity (CT26 [17]): Active; viability at 2 µM (CT26 [18]): > 90%; Activity (CT26 [19]): tde; Activity (CT26 [20]): tde; Activity (CT26 [21]): Dose-dependent effect; Activity (CT26 [22]): Active
CCC(C)[C@H](/N=C/c1c(O)c(O)c(C(C)C)c2cc(C)c(-c3c(C)cc4c(C(C)C)c(O)c(O)c(/C=N/[C@H](C(=O)O)C(C)CC)c4c3O)c(O)c12)C(=O)O (stereo partly drawn)	14.8	> 40	28.5	22.6	34.9	19.9	> 40	> 40	18.4	–	–	–
Cc1cc2c(C(C)C)c(O)c(O)c(C=O)c2c(O)c1-c1c(C)cc2c(C(C)C)c(O)c(O)c(C=O)c2c1O [GOSSYPOL]	–	–	12.6	–	–	–	–	18.8	–	Toxic	< 0.001	Activity (Mus musculus [23]): Toxic; Activity (Mus musculus [24]): Non-toxic; IC50 (MDA-MB-435; mda-mb-435): 11.8 µM and 33.2 µM; IC50 (MCF7; mcf7): 21.6 µM; IC50 (SW-620; sw-620): 17.2 µM; IC50 (HCT-116; hct-116): 3.33 µM and 22 µM; IC50 (B16-F10; b16-f10): 5.54 µM and 18 µM; IC50 (PC-3; pc-3): 9.14 µM and 22.4 µM; IC50 (4T1; 4t1): 21.5 µM; IC50 (CT26 [1]; ct26): 2.21 µM and 13.6 µM; IC50 (MCF-7 (Homo sapiens)): 12.6 µM
